According to paper PMC7935732 (Targeted Oncology, 2021):
Marks after values point to notes of the source that are not given here.

Columns and labels:
[1] = Plasma pharmacokinetics, LC-MS/MS, non-compartmental analysis; assay type: in vivo, human; conditions: for CL/F / RAUC (accumulation ratio for AUC0–12): abemaciclib, geometric mean (% CV); for half-life / Cmax / AUC(0-inf) / AUC(0-t) / Vd/F: human, plasma; for Cmax: Mean abemaciclib Cmax
How it was run: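 Oral test compound, 150 or 200 mg. Plasma was sampled at 1–72 h after a single dose (Cycle 1 Day 1) and at 1–24 h after twice-daily dosing (Day 31), with doses held during sampling. Parent and two major active metabolites were measured by validated LC-MS/MS. Non-compartmental analysis; total active analytes summed. RAUC compares steady-state AUC0–12 with single-dose values. Descriptive statistics by dose.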

[2] = system: patients with advanced solid tumors; conditions: given twice daily on a continuous schedule (every 12 h); mainly Caucasian patients; cited from earlier work
CDK 4 = conditions: in vitro; cited from earlier work

For `CCN1CCN(Cc2ccc(Nc3ncc(F)c(-c4cc(F)c5nc(C)n(C(C)C)c5c4)n3)nc2)CC1` [abemaciclib], the CL/F ([1]; single oral dose 150 mg (C1D1), N 12) was 22.1 (63) L/h, the CL/F ([1]; single oral dose 200 mg (C1D1), N 13) was 26.4 (74) L/h and the “RAUC (accumulation ratio for AUC0–12)” value ([1]; steady state (C1D31) 150 mg every 12 h, n = 5) was 1.57 (106)^b. The “RAUC (accumulation ratio for AUC0–12)” value ([1]; steady state (C1D31) 200 mg every 12 h, N 10) was 2.10 (69), the half-life ([1]; oral, 200 mg) was ~24 h and the Cmax ([1]; oral, 200 mg, after multiple doses of 150 or 200 mg) was 260 to 320 ng/mL. The Cmax ([1]; oral, after a single dose) was 200 ng/mL, the AUC(0-inf) ([1]; po, 150 mg) was 6790 ng·h/mL and the AUC(0-t) ([1]; po, 150 mg) was 1700 ng·h/mL. For the same compound, the Vd/F ([1]; po, 150 mg) was 767 L, the half-life ([1]; po, 150 mg) was 22.4 h and the AUC(0-inf) ([1]; po, 200 mg) was 7580 ng·h/mL. The AUC(0-t) ([1]; po, 200 mg) was 1740 ng·h/mL, the Vd/F ([1]; po, 200 mg) was 955 L and the half-life ([1]; po, 200 mg) was 22.8 h. For the same compound, the “Maximum tolerated dose (MTD)” value [2] was 200 mg and the “Greater potency against CDK 4 than against CDK 6” value (CDK 4) was 14 times.
